High-throughput results deposited in PubChem BioAssay by several laboratories.
An excerpt weighted towards active compounds, which were near 10% of everything screened.
PMI act: activators of human PMI, primary screen, biochemical, fluorescence intensity, near-Km mannose 6-phosphate; Mannose-6-phosphate isomerase (Homo sapiens), P34949; purified human PMI, coupled resazurin fluorescence, 20 min; active compounds read high; 1 = vehicle control, 0 substrate-free wells; activation factor at 20 µM; 190,000 compounds, 0.005% hits; AID 1214, 2008;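 active = activation factor of 2 or more at 20 µM, relative to plate controls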
Target sequence (P34949 whole entry, looked up): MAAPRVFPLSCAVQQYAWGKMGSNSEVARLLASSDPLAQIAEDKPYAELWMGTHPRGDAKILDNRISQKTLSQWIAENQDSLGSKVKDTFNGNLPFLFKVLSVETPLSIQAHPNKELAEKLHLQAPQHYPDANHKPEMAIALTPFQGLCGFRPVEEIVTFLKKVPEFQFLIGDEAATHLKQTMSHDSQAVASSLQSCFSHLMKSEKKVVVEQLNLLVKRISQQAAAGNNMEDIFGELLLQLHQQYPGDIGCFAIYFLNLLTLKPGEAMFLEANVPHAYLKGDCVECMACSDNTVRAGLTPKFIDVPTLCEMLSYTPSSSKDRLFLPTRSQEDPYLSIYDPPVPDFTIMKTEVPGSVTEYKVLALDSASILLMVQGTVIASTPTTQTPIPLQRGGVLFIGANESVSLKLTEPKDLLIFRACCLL
PMI act hi M6P: human PMI activators, high substrate, primary screen, biochemical, fluorescence intensity, near-saturating mannose 6-phosphate; Mannose-6-phosphate isomerase (Homo sapiens), P34949; coupled PMI enzyme assay, resazurin fluorescence, 20 min; active compounds read high; 1 = untreated enzyme, 0 = substrate-free blank; activation factor at 20 µM; 190,000 compounds, 0.34% hits; AID 1216, 2008;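 active = activation factor of 2 or more at 20 µM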
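assay system = human phosphomannose isomerase with PGI, G6PDH, diaphorase coupling enzymes | quantity = 15 ng/mL PMI | incubation = enzyme reaction with compound 20 min at room temperature | medium = HEPES pH 7.4 buffer with MgCl2 and Tween-20 | compound dosing = one concentration, 20 µM, in 1% DMSO | measured by = Diaphorase-driven resazurin-to-resorufin fluorescence, excitation 544, emission 590 nm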
Diaphorase act: compounds boosting diaphorase resazurin reduction – biochemical, uHTS, resorufin fluorescence, counter-screen for diaphorase-coupled primary assays, primary screen; Diaphorase/resazurin coupled assay, 16 min; active compounds read high; 1 = vehicle wells, 0 = NADH-free wells; activation factor at 20 µM; AID 1229, 2008; 190,000 compounds, 0.005% hits;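 active = diaphorase activity raised at least twofold by the compound at 20 µM; inactive = activation factor below 2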
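Material: purified diaphorase enzyme from Clostridium kluyveri; Also added: 0.114 mM NADH and 0.1 mM resazurin, final amounts; Doses: single compound dose of 20 µM, 1% DMSO final; Times: 16 min enzyme reaction, ambient temperature; Detection: resorufin fluorescence, excitation 544 nm, emission 590 nm; Measure: increased resorufin signal from activators or reducing compounds.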
WT yeast gro inh: growth inhibition of WT strain, primary screen, mitochondrial fusion inhibitor project, WT and mutant strains, chemical genetic; mitochondrial fusion phenotypic screen; inhibition, % at 10 µM; 190,000 compounds, 2.1% hits; in the data active = inhibition above about 58%; tested in S. cerevisiae
Lmaj promast: Leishmania major promastigote growth inhibition, primary screen. Leishmania major promastigotes, resazurin fluorescence viability. inhibition, % at 10 µM. 200,000 compounds, 9% hits. AID 1063, 2008; in the data active = inhibition above about 50%;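 note: promastigotes grown with compound for 44 hours at 28 °C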
Starred values were filed as active, the others as inactive; · = no result given.

SMILES	PMI act	PMI act hi M6P	Diaphorase act	WT yeast gro inh	Lmaj promast
CCCC(C(=O)NC1CCCCC1)N(Cc1ccco1)C(=O)CNS(=O)(=O)c1ccccc1 (centres undefined)	1	1	0.9	19.7	62.6*
CC1=C(C#N)C(NC(=O)c2cccc(Cl)c2)(C(F)(F)F)C(=O)N1 (centres undefined)	1	1	1	6.7	-0.6
CC(C)Oc1cccc(C(=O)Nc2ccc(CN3CCOCC3)cc2)c1	0.9	0.9	0.9	-8.9	79.3*
Cc1ccc2nc(NC(=O)C3CCCN(S(=O)(=O)c4cccc5nsnc45)C3)sc2c1 (centres undefined)	0.8	0.7	0.6	64.6*	49.4
COc1ccc(SCc2noc(C(=O)NC(C)C)c2C(=O)O)cc1	1	1.1	1	-1.5	-7.1
c1ccc2sc(Sc3ncnc4sccc34)nc2c1	0.9	0.9	0.8	-26.5	68.6*
CC(NC(=O)c1sc2ccccc2c1Cl)C1CCCO1 (centres undefined)	0.9	1	0.8	-7.2	45.0
CC(C)Oc1ccc(Nc2ncnc3ccccc23)cc1	1.1	1.1	0.9	13.4	56.4*
C#CCn1cc(/C=N/NC(=O)c2cc3ccccc3o2)c2ccccc21	1	1	0.8	11.4	3.5
CCOC(=O)N1CCC(N2Cc3cccc(C(=O)Nc4ccc(CC)cc4)c3C2=O)CC1	0.8	0.8	0.8	69.3*	8.2
CC1CC(=O)C2=C(C1)Nc1ncnn1C2c1ccccc1 (centres undefined)	0.9	0.9	0.9	-3.8	-5.0
O=C(Cn1c(=O)oc2cc(S(=O)(=O)N3CCCC3)ccc21)N1CCCC1	1	1.1	1	-8.9	-6.7
COC(=O)c1ccc(OC)cc1OCC(=O)N1CCN(c2ccc(F)cc2)CC1	0.9	0.9	0.9	4.9	3.6
COc1cc(NC(=O)c2cccs2)c(OC)cc1NC(=O)CCC(=O)Nc1ccc2ncccc2c1	0.9	0.9	0.8	-11.7	3.0
CC(NC(=O)COC(=O)Cc1ccc(-c2ccccc2)cc1)c1ccccc1 (centres undefined)	0.9	1	0.8	-2.5	-2.0
COc1ccc(C(=O)OCn2nnc3ccccc3c2=O)cc1	1.1	1.1	0.9	-3.4	0.3
CCOCCCNC(=O)C1CCCN1S(=O)(=O)c1ccc(Cl)cc1 (centres undefined)	1.2	1.2	0.9	-5.2	93.3*
COCCN(C(=S)Nc1cc(C)cc(C)c1)C(C)c1cccnc1 (centres undefined)	0.7	1	1	9.5	95.3*
CCN1CCN(CCOc2ccc(Br)cc2C)CC1	1	1.1	0.8	2.9	93.4*
Cc1ccnc(Nc2nc(-c3c(C)nc4sccn34)cs2)c1	0.8	0.8	0.7	80.7*	32.3
CC(C)c1csc(CN2CCC(CO)(Cc3cccc(F)c3)CC2)n1	1	1	1.1	-3.3	-3.0
CCOC(=O)c1c(-c2cccs2)csc1NC(=O)CNCCN1CCOCC1	0.9	1.1	1	-8.4	19.5
CNC(=S)N1N=C(c2ccc(C)cc2)CC1c1ccc(Cl)cc1 (centres undefined)	1	1	0.9	-6.0	100.2*
CCOc1ccccc1CN1CCN(Cc2cc3ccccc3[nH]2)CC1CCO (centres undefined)	1	1	0.9	6.1	23.5
COc1cc(CN2CCN(c3cccc(C)c3C)CC2)cc(Br)c1O	0.8	0.9	0.7	3.5	95.4*
SMILES	PMI act	PMI act hi M6P	Diaphorase act	WT yeast gro inh	Lmaj promast
CCC(C)NCCCOc1cc(Cl)ccc1Cl (centres undefined)	0.9	1	0.9	6.2	100.2*
CC(C)(C)C(=O)Cn1ncc(Br)c(Br)c1=O	0.9	0.9	0.8	9.2	55.8*
Cc1cc(=O)c2ccc3ccccc3c2[nH]1	1	0.9	0.8	4.0	54.1*
COc1ccc2c(c1)oc(=O)c1c3ccccc3[nH]c21	1	1	1.1	7.3	12.5
COCCNC(=O)c1ccccc1NC(=O)CN(c1ccc2c(c1)OCO2)S(C)(=O)=O	0.9	1	0.9	-10.9	-1.6
CN1/C(=C/C(=O)c2nc(S(C)(=O)=O)ncc2Cl)C(C)(C)c2ccccc21	1	1	1.1	0.4	83.5*
CC(C)OC(=O)/C(=C\c1ccccc1)NC(=O)c1ccccc1	1	1	0.9	-8.4	-2.2
COc1cc(/C=N/NC(=O)c2cccnc2)ccc1OCC(=O)Nc1c(C)cc(C)cc1C	1	1	0.9	-3.1	54.2*
Cc1nn(C)c(Cl)c1CN1CCN(C2CCCCC2)C(CCO)C1 (centres undefined)	1	1	1.1	-0.7	-3.7
Cc1ccccc1-n1nc(C(=O)c2cccs2)cc(-c2nc3ccccc3[nH]2)c1=N	0.9	0.9	0.9	-12.2	97.9*
CN1CCc2cc3c(c4c2[C@H]1[C@H](O)c1ccccc1-4)OCO3	0.8	0.8	0.5	33.5	96.3*
NC(=O)c1ccccc1NC(=O)c1ccccc1S(=O)(=O)c1ccccc1[N+](=O)[O-]	1	1.1	0.9	22.1	64.6*
CCN(CC)S(=O)(=O)c1ccc(C(=O)Nc2ccc3c(c2)OCO3)cc1	1.2	1	0.9	-8.9	17.1
CCOC(=O)C1(Cc2ccccc2C(F)(F)F)CCN(C(C)CCn2cccn2)CC1 (centres undefined)	·	·	·	8.2	49.0
COc1ccc([N+](=O)[O-])cc1/C=N/Nc1nc(N2CCCCC2)nc(N2CCCCC2)n1	1	0.9	0.9	15.3	42.3
COc1ccccc1CC(=O)Nc1ccc2c(c1)C(=O)NC2=O	1.1	1.1	1	-16.0	100.2*
CC(=O)N1N=C(c2ccc(Br)cc2)CC1c1cn(C)c2ccccc12 (centres undefined)	0.9	0.9	0.7	74.2*	4.8
Cc1ccc(SCC(=O)NN2C(=O)c3ccccc3C2=O)cc1	0.9	0.9	1	0.0	-7.6
CCCn1c(/C=N/Nc2nc3ccccc3[nH]2)nc2ccccc21	0.9	1	0.8	58.1*	100.4*
CC(C)(C)OC(=O)C(Cc1ccc(OC(C)(C)C)cc1)NC(=O)CNC(=O)CNC(=O)OCc1ccccc1 (centres undefined)	0.9	0.9	0.8	-8.6	32.4
COc1ccc(C(=O)NNC(=O)CSc2ccccc2)cc1	0.9	1	1	0.0	-4.2
Cc1ccc(C)c(S(=O)(=O)N2CCCOC2CNC(=O)C(=O)NCCCn2ccnc2)c1 (centres undefined)	0.9	0.9	0.9	2.6	-2.9
O=C(Nc1ccc(C(=O)O)cc1)Nc1ccc(F)cc1F	1.1	1.1	1	-11.4	-8.3
C/C(CC(=O)Nc1ccc(N(C)C)cc1)=N\NC(=O)Cc1csc(N)n1	1	1.1	1	3.1	75.3*
